# Compound activity deposited in PubChem BioAssay by several laboratories.
# beta cell repl = inducers of beta-cell replication in MIN6 cells | MIN6 cells proliferation, ATPlite luminescence, 48 h; cells starved in 0.2% serum; 100% = growth in 10% serum | proliferation, % at 10 µM | actives 0.29% (n = 330,000);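 active means compounds whose signal lies at least 3.5 SD above the mean of all wells on their plate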;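 further: 0% = DMSO-treated cells in low-serum medium and 100% = 10% serum control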
# CRFBP-R2 block = antagonists of CRF-binding protein/CRF-R2 receptor complex; HEK293 CRF-R2/CRF-BP, CRF-induced calcium fluorescence; actives 0.59% (n = 350,000); inhibition, % at 11.8 µM;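 active means inhibition of the ligand-induced calcium signal above about 50% at the single tested concentration, limit read from the data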
# UCH37 DUB inh = inhibitors of human deubiquitinating enzyme UCH37. Q9Y5K5. purified proteasome/UCH37, Ub-AMC cleavage fluorescence. inhibition, % (test concentration not listed). actives 0.33% (n = 330,000). AID 588478;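 active means mean inhibition over replicate wells above about 20%, limit read from the data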;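 further: 0% = compound-free wells with enzyme and 100% = wells lacking proteasome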
# Target sequence (Q9Y5K5 whole entry, looked up): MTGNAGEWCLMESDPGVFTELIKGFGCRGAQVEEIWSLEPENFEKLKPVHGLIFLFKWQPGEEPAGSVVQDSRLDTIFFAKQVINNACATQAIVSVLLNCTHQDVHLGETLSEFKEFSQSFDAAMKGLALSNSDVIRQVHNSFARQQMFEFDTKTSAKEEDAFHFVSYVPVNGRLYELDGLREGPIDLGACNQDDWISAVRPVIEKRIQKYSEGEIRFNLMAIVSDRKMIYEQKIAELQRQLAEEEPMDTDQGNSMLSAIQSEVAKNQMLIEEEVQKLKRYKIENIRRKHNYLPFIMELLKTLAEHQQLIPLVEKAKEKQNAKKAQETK
#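 Reagent: Ub-AMC substrate; assay system: Proteasome-associated human UCH37 deubiquitinase; controls: no-proteasome and no-compound wells; read-out: % inhibition of Ub-AMC cleavage fluorescence; timing: 30 min preincubation with enzyme, 25 min cleavage at room temperature; signal: AMC fluorescence from Ub-AMC cleavage, excitation 355 nm, emission 460 nm; buffer or medium: Tris-HCl pH 7.4 plus ovalbumin, ATP-MgCl2, DTT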
# CRFBP-R2 agonist = CRF-BP/CRF-R2 complex agonism; HEK293 CRF-R2/CRF-BP, calcium dye fluorescence (FLIPR); percent of saturating CRF peptide response; activation, % at 13.2 µM; actives 0.46% (n = 350,000);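 active means activation of at least 50%, plus an integration ratio under a set limit after plate pattern correction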;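 further: plate controls were neutral control wells without compound for no effect and CRF at EC100 for full effect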
# hiPSC survival = increases survival of single human iPS cells; survival enhancement, % at 20 µM; actives 0.044% (n = 360,000); AID 602274; hiPSC single-cell survival, ATPlite luminescence; 100% = ROCK inhibitor wells, 0% = DMSO; in the data active means survival enhancement above about 18%;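 further: cells exposed to compounds for 16 hours before the ATP read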
# H9c2 protect = modulators protecting cardiomyocytes from myocardial damage; actives 0.63% (n = 360,000); H9c2 cardiomyocytes, H2O2 injury protection, ATPLite, 2 h; protection from H2O2 cell death, % at 20 µM;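 active means compounds giving at least 50% protection of heart cells from peroxide-induced death in the single-dose screen, raw or plate-pattern-corrected value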;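 further: 0% = DMSO wells with peroxide and 100% = DMSO wells without peroxide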
# An asterisk follows results filed as active; / = not tested or not shown. Shown are actives, neighbours in structure and some others; about 2.1% of the full set was active somewhere.
SMILES,beta cell repl,CRFBP-R2 block,UCH37 DUB inh,CRFBP-R2 agonist,hiPSC survival,H9c2 protect
C=CCn1c(-c2ccc(OC)cc2)nc2ccccc21,-1.8,-180.0,-1.4,154.4*,-2.5,-25.6
Brc1ccc(-c2csc(NN=Cc3cccnc3)n2)cc1,/,/,4.0,/,/,/
COc1ccc(C(=O)NCC(=O)NN=C/C=C/c2ccccc2)cc1OC,/,/,3.0,/,/,/
Cc1cccc(N2C(=S)NC3c4cc(Cl)ccc4OC2(C)C3C(=O)N(C)C)c1 (stereo unspecified),6.7,-16.9,3.6,-0.1,-0.3,39.2
S=c1[nH]nc(-c2n[nH]c3c2CCC3)n1N=C/C=C/c1ccccc1,/,/,6.0,/,/,/
C/C(=N\NC(=O)c1ccc(Br)cc1)C1C(=O)c2ccccc2C1=O,-4.6,55.3*,/,14.0,-2.3,-15.8
CC1(C)CC[C@]2(C(=O)O[C@@H]3O[C@H](CO)[C@@H](O)[C@H](O)[C@H]3O)CC[C@]3(C)C(=CCC4[C@@]5(C)CC[C@H](O[C@@H]6O[C@H](C(=O)O)[C@@H](O[C@H]7OC[C@@H](O)[C@@H](O)[C@@H]7O)[C@H](O)[C@H]6O)C(C)(C)C5CC[C@]43C)[C@@H]2C1 (stereo partly specified),-1.6,-10.5,-2.0,-0.4,3.5,-2.2
O=C1CCCC2=C1C(c1ccc(Br)cc1)c1c([nH]c(=S)[nH]c1=O)N2 (stereo unspecified),-0.1,12.5,1.8,-1.7,0.8,4.2
Clc1cncc(Cl)c1NN=Cc1ccccc1,/,/,5.8,/,/,/
CC1CCc2c(C(=O)Nc3ccccn3)csc2C1 (stereo unspecified),-3.6,57.3*,0.0,-0.9,-0.8,-15.1
COc1ccc(C(=O)c2sc3nc(C)cc(-c4cccs4)c3c2N)cc1,/,-69.9,-13.1,66.9*,0.9,-5.3
CC1=NNC(=O)C1CC(=O)NN=Cc1ccncc1 (stereo unspecified),/,/,-0.6,/,/,/
Cc1cc(C)nc(SCc2ccc(C(=O)NN=CC3CCCCC3)cc2)n1,/,/,1.2,/,/,/
S=c1[nH]nc(-c2ccncc2)n1N=Cc1cn(-c2ccccc2)nc1-c1ccccc1,/,/,3.9,/,/,/
COc1ccc(OC)c(C(=O)COC(=O)c2ccc([N+](=O)[O-])o2)c1,-2.0,-14.1,5.4,2.6,-2.5,54.5*
COc1ccc(-c2cc(-c3nnc(-c4ccncc4)o3)c3ccccc3n2)cc1,0.0,-14.4,-62.9,2.5,0.4,23.4
CCn1c(=O)c(C(=O)NC(C)c2ccccc2)c(O)c2ccccc21 (stereo unspecified),-3.1,8.3,2.7,7.8,0.3,55.0*
COc1ccc2[nH]c(=O)c(CN(C(=O)c3cccnc3)c3ccccc3)cc2c1,-2.4,-65.4,-18.5,0.2,10.4,2.1
CCCCNC(=O)CCn1c(=O)c2ccccc2n(Cc2ccccc2C)c1=O,0.0,64.9*,-0.3,-2.2,0.4,0.4
CN1C(=O)C2(OCC(C)([N+](=O)[O-])CO2)c2ccccc21 (stereo unspecified),/,22.5,0.6,-3.6,0.0,-4.6
Cc1cccc(C(=O)NC(=S)NNC(=O)c2ccccc2Cl)c1,-2.4,-1.9,-0.4,152.2*,0.5,24.9
Cc1cc2nc3c(=O)[nH]c(=O)[nH]c3nc2c([N+](=O)[O-])c1N,/,-22.6,17.5,59.7*,1.6,-5.2
COc1cc(C=NNc2cc(C)nc(NS(=O)(=O)c3ccc(C)cc3)n2)ccc1O,/,/,-3.4,/,/,/
Cc1cc(C)cc(C(=O)Nc2cccnc2Cl)c1,-2.1,68.0*,/,1.7,-0.5,0.0
O=C(NC(=S)NCCc1ccccn1)c1ccco1,-0.2,53.0*,-0.1,15.1,3.7,7.3
SMILES,beta cell repl,CRFBP-R2 block,UCH37 DUB inh,CRFBP-R2 agonist,hiPSC survival,H9c2 protect
CCn1c(C)nc2cc(C(=O)NN=Cc3ccccc3C)ccc21,/,/,1.6,/,/,/
S=c1[nH]nc(-c2ccco2)n1N=Cc1ccc(Br)s1,/,/,5.7,/,/,/
CCCC(C)=NNC(=O)c1ccccc1O,/,/,-144.2,/,/,/
CCN(CC)c1ccc(C(=O)OCc2cc(=O)oc3cc(O)ccc23)cc1,-5.2,-2.6,-17.6,-1.1,0.6,23.7
COc1cc([N+](=O)[O-])ccc1-c1ccc(C=NNC(N)=O)o1,/,/,7.9,/,/,/
COC(=O)c1cc2c(-c3ccccc3)cc3ccccn3c-2c1C(=O)OC,-5.4,-0.2,3.2,10.6,0.5,61.4*
Cc1cccc(C(C)C)c1-n1nnnc1-c1ccccc1,-1.0,54.4*,0.7,-4.5,-1.0,-10.0
c1ccc2c(c1)CCCN2c1nc2ccccc2n2cnnc12,4.4,2.6,8.9,0.8,-0.1,53.8*
O=C1CC(c2ccccc2)SC(N(c2ccccc2)c2ccccc2)=N1 (stereo unspecified),-2.4,55.8*,3.7,-2.6,-1.8,2.4
